{"data": "Published values of several laboratories"}
{"SMILES": "CCc1cc(=O)oc2cc(OC(CC)C(=O)c3ccccc3)ccc12 (centres unmarked)", "tested on": "TZM-bl", "test": "cell growth or viability, resazurin", "quantity": "CC50", "result": "> 12.5 µM"}
{"SMILES": "Nc1ccn([C@@H]2O[C@H](CO)[C@@H](O)C2(F)F)c(=O)n1", "tested on": "MCF7", "test": "cell growth or viability, MTT", "setting": "0.625 µg/mL, 48 h", "quantity": "viability", "result": "68.6%"}
{"SMILES": "N#C[C@@]1(c2ccc3c(N)ncnn23)O[C@H](COC(=O)C2CCCCC2)[C@@H](O)[C@H]1O", "tested on": "HEp-2", "test": "cell growth or viability, CCK-8", "setting": "5 days", "quantity": "CC50", "result": "44.7 µM"}
{"SMILES": "CC(C)(N)COCC(=O)N1CCC[C@H](C(=O)NCc2nc(-c3ccc(C(F)(F)F)cc3)cs2)C1", "test": "metabolic stability", "test system": "male Sprague-Dawley rat, liver microsomes", "setting": "0.5 µM", "quantity": "microsomal CLint", "result": "9.9 µL/min/mg"}
{"SMILES": "COc1ccc2c(c1)CN(C(=O)CCN1CCC(Cc3ccccc3)CC1)CC[S@@+]2[O-]", "test system": "male human, plasma", "setting": "intravenous, 0.05 mg/kg, healthy volunteers", "quantity": "clearance", "result": "203 mL/min"}
{"SMILES": "CC[C@@H](C)[C@@H](N)C(=O)OC[C@H]1O[C@@](C#N)(c2ccc3c(N)ncnn23)[C@H](O)[C@@H]1O", "tested on": "HEp-2", "test": "cell growth or viability, CCK-8", "setting": "5 days", "quantity": "CC50", "result": "> 100 µM"}
{"SMILES": "COCC(=O)N1CCC[C@H](C(=O)NCc2nc(-c3ccccc3)cs2)C1", "test": "metabolic stability", "test system": "human, liver microsomes", "setting": "0.5 µM", "quantity": "scaled CLint", "result": "7.8 mL/min/kg"}
{"SMILES": "C[C@H]1CN(CC2CCN(c3ccc(C4CCC(=O)NC4=O)cc3F)CC2)CC[C@H]1NS(=O)(=O)c1ccc(Nc2ncc(C(F)(F)F)c(N3CCC[C@](C)(O)C3)n2)c(F)c1 (some centres unmarked)", "test": "metabolic stability", "test system": "human, liver microsomes", "setting": "1 µM", "quantity": "scaled CLint", "result": "23 mL/min/kg"}
{"SMILES": "CCONC(=O)N1CCC[C@H](C(=O)NCc2nc(-c3ccc(C#N)cc3)cs2)C1", "test": "metabolic stability", "test system": "male Sprague-Dawley rat, liver microsomes", "setting": "0.5 µM", "quantity": "scaled CLint", "result": "63 mL/min/kg"}
{"SMILES": "Cc1cc(S(=O)(=O)N[C@H]2CC[C@H](N3CCN(CC4CCN(c5cccc6c5n(C)c(=O)n6C5CCC(=O)NC5=O)CC4)CC3)CC2)ccc1Nc1ncc(C(F)(F)F)c(N2CCC[C@](C)(O)C2)n1 (some centres unmarked)", "test": "metabolic stability", "test system": "human, liver microsomes", "setting": "1 µM", "quantity": "scaled CLint", "result": "33 mL/min/kg"}
{"SMILES": "O=C(O)COc1cccc(-c2nc(Nc3ccc4[nH]ncc4c3)c3ccccc3n2)c1", "tested on": "Solute carrier organic anion transporter family member 1B3 (SLCO1B3, Homo sapiens, UniProt Q9NPD5)", "test": "transporter uptake, inhibitor", "quantity": "IC50", "result": "1.55 µM"}
{"SMILES": "C[C@H]1CN(c2ccc(C3CCC(=O)NC3=O)cc2F)CCN1CC12CCC(NS(=O)(=O)c3ccc(Nc4ncc(C(F)(F)F)c(N5CCC[C@](C)(O)C5)n4)c(F)c3)(CC1)CO2 (some centres unmarked)", "test": "metabolic stability", "test system": "human, liver microsomes", "setting": "1 µM", "quantity": "scaled CLint", "result": "22 mL/min/kg"}
{"SMILES": "N[C@H](COCC(=O)N1CCC[C@H](C(=O)NCc2nc(-c3ccc(C(F)(F)F)cc3)cs2)C1)c1ccccc1", "test": "metabolic stability", "test system": "male Sprague-Dawley rat, liver microsomes", "setting": "0.5 µM", "quantity": "microsomal CLint", "result": "84 µL/min/mg"}
{"SMILES": "CC(C)C(=O)OC[C@H]1O[C@@](C#N)(c2ccc3c(N)ncnn23)[C@H](O)[C@@H]1O", "tested on": "HEp-2", "test": "cell growth or viability, CCK-8", "setting": "5 days", "quantity": "CC50", "result": "81.6 µM"}
{"SMILES": "Cc1ncsc1-c1ccc(CNC(=O)[C@@H]2C[C@@H](O)CN2C(=O)[C@@H](NC(=O)COCCOCCn2cc(COc3ccc(-c4nc5cc(-c6ccccc6)ccn5c4Nc4ccc(C(=O)O)cc4)cc3)nn2)C(C)(C)C)cc1", "tested on": "MCF7", "test": "cell growth or viability", "setting": "72 h", "quantity": "CC50", "result": "74 µM"}
{"SMILES": "CCC(CC)COC(=O)[C@H](C)N[P@](=O)(OC[C@H]1O[C@@](C#N)(c2ccc3c(N)ncnn23)[C@H](O)[C@@H]1O)Oc1ccccc1", "tested on": "HEp-2", "test": "cell growth or viability, CCK-8", "setting": "5 days", "quantity": "CC50", "result": "2.95 µM"}
{"SMILES": "COCC(=O)N1CCC[C@H](C(=O)NCc2nc(-c3ccc(NC4CCC4)nc3)cs2)C1", "test": "metabolic stability", "test system": "male Sprague-Dawley rat, liver microsomes", "setting": "0.5 µM", "quantity": "microsomal CLint", "result": "65 µL/min/mg"}
{"SMILES": "Cc1cc(S(=O)(=O)N[C@H]2CC[C@H](CN3CCN(c4cccc(NC5CCC(=O)NC5=O)c4)CC3)CC2)ccc1Nc1ncc(C(F)(F)F)c(N2CCC[C@](C)(O)C2)n1 (some centres unmarked)", "test": "metabolic stability", "test system": "rat, liver microsomes", "setting": "1 µM", "quantity": "scaled CLint", "result": "< 21 mL/min/kg"}
{"SMILES": "CCOCC(=O)N1CCC[C@H](C(=O)NCc2nc(-c3ccc(C)nc3)cs2)C1", "test": "metabolic stability", "test system": "male Sprague-Dawley rat, liver microsomes", "setting": "0.5 µM", "quantity": "scaled CLint", "result": "33 mL/min/kg"}
{"SMILES": "Cc1cc(S(=O)(=O)N[C@]2(C)C[C@H](N3CCN(CC4CCN(c5ccc6c(c5F)n(C)c(=O)n6C5CCC(=O)NC5=O)CC4)CC3)C2)ccc1Nc1ncc(C(F)(F)F)c(N2CCC[C@](C)(O)C2)n1 (some centres unmarked)", "test": "metabolic stability", "test system": "rat, liver microsomes", "setting": "1 µM", "quantity": "scaled CLint", "result": "< 21 mL/min/kg"}
